Data: ChEMBL document CHEMBL1150956, “Antitubercular natural products: berberine from the roots of commercial Hydrastis canadensis powder. Isolation of inactive 8-oxotetrahydrothalifendine, canadine, beta-hydrastine, and two new quinic acid esters, hycandinic acid esters-1 and -2” (1998)
The source made the active and inactive calls. The rule behind the calls is not given here.

Experiments:
[1] = test system: Mycolicibacterium smegmatis; test: Antimicrobial activity against Mycobacterium smegmatis ATCC 607 at 1000 ug/ml; format: functional, organism-based
Candida albicans [2] = test: Antimicrobial activity against Candida albicans ATCC 10231 at 1000 ug/ml; format: functional, organism-based
Staphylococcus aureus [3] = test: Antimicrobial activity against Staphylococcus aureus ATCC 13709 at 1000 ug/ml; format: functional, organism-based
[4] = test system: Mycobacterium intracellulare; test: Antimicrobial activity against recombinant Mycobacterium intracellular expressing pMV361 lux after 3 days by luciferase assay; format: functional; conditions: 72 h
How it was run: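 Recombinant M. intracellulare pMV361 lux at about 5e5 cfu/mL final, in Middlebrook 7H9 broth with compound at 0.1–50 µg/mL; no-drug 1% DMSO growth controls. Incubated at 36 °C in ambient air. 100 µL culture plus 100 µL of 1 mM luciferin, read as RLU at day 0 (within 30 min) and after 3 days.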

Klebsiella pneumoniae [5] = test: Antimicrobial activity against Klebsiella pneumoniae ATCC 10031 at 1000 ug/ml; format: functional, organism-based
Candida albicans [6] = test: Antimicrobial activity against Candida albicans ATCC 10231; format: functional
Staphylococcus aureus [7] = test: Antimicrobial activity against Staphylococcus aureus ATCC 13709; format: functional
[8] = test system: Mycolicibacterium smegmatis; test: Antimicrobial activity against Mycobacterium smegmatis ATCC 607; format: functional
Klebsiella pneumoniae [9] = test: Antimicrobial activity against Klebsiella pneumoniae ATCC 10031; format: functional
Escherichia coli [10] = test: Antimicrobial activity against Escherichia coli ATCC 9637; format: functional
Pseudomonas aeruginosa [11] = test: Antimicrobial activity against Pseudomonas aeruginosa ATCC 27853; format: functional
[12] = test system: Salmonella enterica subsp. enterica serovar Gallinarum; test: Antimicrobial activity against Salmonella gallinarum ATCC 9184; format: functional
Escherichia coli [13] = test: Antimicrobial activity against Escherichia coli ATCC 9637 at 1000 ug/ml; format: functional, organism-based
[14] = test system: Salmonella enterica subsp. enterica serovar Gallinarum; test: Antimicrobial activity against Salmonella gallinarum ATCC 9184 at 1000 ug/ml; format: functional, organism-based
Pseudomonas aeruginosa [15] = test: Antimicrobial activity against Pseudomonas aeruginosa ATCC 27853 at 1000 ug/ml; format: functional, organism-based

CCCCOC(=O)[C@@]1(O)CC(OC(C)=O)[C@H](OC(=O)/C=C/c2ccc(OC(C)=O)c(OC)c2)[C@H](OC(C)=O)C1 (some centres not stated)
Activity [1]: inactive | Activity (Candida albicans [2]): inactive | Activity (Staphylococcus aureus [3]): inactive

COc1ccc2c(c1OC)C(=O)N1CCc3cc4c(cc3C1C2)OCO4 (configuration not stated)
MIC [4]: > 50 µg/mL | Activity (Klebsiella pneumoniae [5]): inactive | Activity [1]: inactive | Activity (Candida albicans [2]): inactive | Activity (Staphylococcus aureus [3]): inactive

CCCCOC(=O)[C@@]1(OC(C)=O)CC(OC(C)=O)[C@H](OC(=O)/C=C/c2ccc(OC(C)=O)c(OC)c2)[C@H](OC(C)=O)C1 (some centres not stated)
Activity [1]: inactive | Activity (Candida albicans [2]): inactive | Activity (Staphylococcus aureus [3]): inactive

COc1ccc2cc3[n+](cc2c1OC)CCc1cc2c(cc1-3)OCO2.[Cl-] [BERBERINE CHLORIDE]
MIC (Candida albicans [6]): 100 µg/mL | MIC [4]: 200 µg/mL | MIC (Staphylococcus aureus [7]): 50 µg/mL | MIC [8]: 25 µg/mL | MIC (Klebsiella pneumoniae [9]): 100 µg/mL

COc1ccc2c(c1OC)CN1CCc3cc4c(cc3[C@@H]1C2)OCO4 [CANADINE]
MIC [4]: > 50 µg/mL | Activity (Klebsiella pneumoniae [5]): inactive | Activity [1]: inactive | Activity (Candida albicans [2]): inactive | Activity (Staphylococcus aureus [3]): inactive

CCCCOC(=O)[C@@]1(O)CC(OC(=O)/C=C/c2ccc(O)c(OC)c2)[C@H](O)[C@H](O)C1 (some centres not stated)
Activity [1]: inactive | Activity (Candida albicans [2]): inactive | Activity (Staphylococcus aureus [3]): inactive

CCCCOC(=O)[C@@]1(O)CC(O)[C@H](OC(=O)/C=C/c2ccc(O)c(OC)c2)[C@H](O)C1 (some centres not stated)
Activity [1]: inactive | Activity (Candida albicans [2]): inactive | Activity (Staphylococcus aureus [3]): inactive

CN[C@@H]1[C@H](O[C@H]2[C@H](O[C@H]3[C@H](O)[C@@H](O)[C@H](N=C(N)N)[C@@H](O)[C@@H]3N=C(N)N)O[C@@H](C)[C@]2(O)C=O)O[C@@H](CO)[C@H](O)[C@H]1O.CN[C@@H]1[C@H](O[C@H]2[C@H](O[C@H]3[C@H](O)[C@@H](O)[C@H](N=C(N)N)[C@@H](O)[C@@H]3N=C(N)N)O[C@@H](C)[C@]2(O)C=O)O[C@@H](CO)[C@H](O)[C@H]1O.O=S(=O)(O)O.O=S(=O)(O)O.O=S(=O)(O)O [STREPTOMYCIN SULFATE]
MIC (Candida albicans [6]): > 100 µg/mL | MIC (Escherichia coli [10]): 6.25 µg/mL | MIC (Staphylococcus aureus [7]): 6.25 µg/mL | MIC [8]: 1.56 µg/mL | MIC (Pseudomonas aeruginosa [11]): 25 µg/mL | MIC [12]: 50 µg/mL | MIC (Klebsiella pneumoniae [9]): 1.56 µg/mL

CCCCOC(=O)[C@@]1(O)CC(OC(=O)/C=C/c2ccc(OC(C)=O)c(OC)c2)[C@H](OC(C)=O)[C@H](OC(C)=O)C1 (some centres not stated)
Activity [1]: inactive | Activity (Candida albicans [2]): inactive | Activity (Staphylococcus aureus [3]): inactive

COc1c(OC(C)=O)ccc2c1C(=O)N1CCc3cc4c(cc3C1C2)OCO4 (configuration not stated)
MIC [4]: > 50 µg/mL | Activity (Klebsiella pneumoniae [5]): inactive | Activity [1]: inactive | Activity (Candida albicans [2]): inactive | Activity (Staphylococcus aureus [3]): inactive

CCCCOC(=O)[C@@]1(OC(C)=O)CC(OC(=O)/C=C/c2ccc(OC(C)=O)c(OC)c2)[C@H](OC(C)=O)[C@H](OC(C)=O)C1 (some centres not stated)
Activity [1]: inactive | Activity (Candida albicans [2]): inactive | Activity (Staphylococcus aureus [3]): inactive

COc1c(O)ccc2c1C(=O)N1CCc3cc4c(cc3C1C2)OCO4 (configuration not stated)
MIC [4]: > 50 µg/mL | Activity (Klebsiella pneumoniae [5]): inactive | Activity [1]: inactive | Activity (Candida albicans [2]): inactive | Activity (Staphylococcus aureus [3]): inactive

COc1ccc2c(c1OC)C(=O)O[C@@H]2C1c2cc3c(cc2CCN1C)OCO3 (some centres not stated)
Activity (Klebsiella pneumoniae [5]): inactive | Activity [1]: inactive | Activity (Candida albicans [2]): inactive | Activity (Escherichia coli [13]): inactive | Activity [14]: inactive | Activity (Staphylococcus aureus [3]): inactive | Activity (Pseudomonas aeruginosa [15]): inactive
